Results taken from paper PMC4358770 (Journal of medicinal chemistry, 2010).
Like-named read-outs stand apart in the source and are kept apart here.

Assays:
rabbit IOP [1] = conditions: topically applied to New Zealand white rabbits; cited from earlier work
rabbit IOP [2] = assay: IOP measurements in normotensive rabbits; type: in vivo, New Zealand white rabbits
Summary of the method: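 Male New Zealand white rabbits (2.5 ± 0.5 kg) on a 12 h/12 h light/dark cycle. Test compound was applied unilaterally to the cornea at 100 μM in 10 μL, with 0.9% saline vehicle in the contralateral eye. Design was blinded, with two baseline readings by rebound tonometer and follow-up to 8 h. Dose–response used 1 nM–100 μM, taking the maximal response per dose. […] Mean-time effect was the time from 50% maximal IOP decrease to 50% recovery. Mean ± SEM of 8–10 experiments.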

[3] = Stability in human blood serum at 37 °C; type: in vitro ADME
[4] = target: calf intestine alkaline phosphatase (Bos taurus, UniProt P19111); assay: Hydrolysis by alkaline phosphatase; conditions: for degradation by alkaline phosphatase after 3 h: 0.2 mg analogue/77.5 μL, 12.5 units of AP, 37 °C; for resistance to hydrolysis by alkaline phosphatase: over 30 min at 37 °C
[5] = Chemical stability at pH 1.4 and 37 °C, monitored by HPLC; type: physicochemical; conditions: for t1/2 of hydrolysis at pH 1.4: pH 1.4, 37 °C, KCl/HCl buffer
turkey P2Y1 receptor = turkey P2Y1 receptor (Meleagris gallopavo, UniProt P49652); type: cell-based
P2Y1R = conditions: read-out: EC50 at P2Y1R; cited from earlier work
[6] = pH 1.4, 37 °C; cited from earlier work
[7] = pKa and ionization of the terminal phosphate/phosphonate; type: physicochemical; conditions: pH 7.4, terminal phosphate/phosphonate
[8] = cited from earlier work
human NPP3 = target: T1, human NPP3 (Homo sapiens, UniProt O14638); assay: NPP3 hydrolysis assay; type: in vitro ADME; conditions: 100 μM substrate; vs 100 μM ATP set at 100%
T1 sequence (O14638 1-875): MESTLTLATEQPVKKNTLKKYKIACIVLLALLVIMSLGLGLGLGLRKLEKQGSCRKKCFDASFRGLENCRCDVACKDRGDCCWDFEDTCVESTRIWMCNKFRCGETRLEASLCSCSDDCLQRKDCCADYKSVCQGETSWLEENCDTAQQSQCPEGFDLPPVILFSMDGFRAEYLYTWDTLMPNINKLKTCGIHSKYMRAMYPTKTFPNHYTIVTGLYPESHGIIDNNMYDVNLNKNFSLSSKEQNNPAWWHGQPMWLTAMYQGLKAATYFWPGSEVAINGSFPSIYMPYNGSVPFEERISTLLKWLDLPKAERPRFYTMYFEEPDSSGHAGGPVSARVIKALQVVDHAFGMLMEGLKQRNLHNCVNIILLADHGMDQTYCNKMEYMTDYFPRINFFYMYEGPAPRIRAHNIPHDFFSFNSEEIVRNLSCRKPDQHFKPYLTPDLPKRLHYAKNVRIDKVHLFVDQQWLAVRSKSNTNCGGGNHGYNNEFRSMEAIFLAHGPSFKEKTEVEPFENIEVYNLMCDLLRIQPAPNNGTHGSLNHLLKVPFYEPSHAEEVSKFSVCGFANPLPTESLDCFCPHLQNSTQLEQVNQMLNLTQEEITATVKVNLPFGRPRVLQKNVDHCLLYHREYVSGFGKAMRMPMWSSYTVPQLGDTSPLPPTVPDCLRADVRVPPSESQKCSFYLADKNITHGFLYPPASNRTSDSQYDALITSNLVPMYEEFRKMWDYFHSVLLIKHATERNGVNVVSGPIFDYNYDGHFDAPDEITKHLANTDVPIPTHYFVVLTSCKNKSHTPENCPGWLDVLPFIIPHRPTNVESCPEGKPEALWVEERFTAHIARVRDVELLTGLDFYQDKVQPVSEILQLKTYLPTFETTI

NTPDase3 = target: T2, NTPDase3 (Homo sapiens, UniProt O75355); assay: NTPDase3 hydrolysis assay; type: in vitro ADME; conditions: 100 μM substrate; vs 100 μM ATP set at 100%
T2 sequence (O75355 1-529): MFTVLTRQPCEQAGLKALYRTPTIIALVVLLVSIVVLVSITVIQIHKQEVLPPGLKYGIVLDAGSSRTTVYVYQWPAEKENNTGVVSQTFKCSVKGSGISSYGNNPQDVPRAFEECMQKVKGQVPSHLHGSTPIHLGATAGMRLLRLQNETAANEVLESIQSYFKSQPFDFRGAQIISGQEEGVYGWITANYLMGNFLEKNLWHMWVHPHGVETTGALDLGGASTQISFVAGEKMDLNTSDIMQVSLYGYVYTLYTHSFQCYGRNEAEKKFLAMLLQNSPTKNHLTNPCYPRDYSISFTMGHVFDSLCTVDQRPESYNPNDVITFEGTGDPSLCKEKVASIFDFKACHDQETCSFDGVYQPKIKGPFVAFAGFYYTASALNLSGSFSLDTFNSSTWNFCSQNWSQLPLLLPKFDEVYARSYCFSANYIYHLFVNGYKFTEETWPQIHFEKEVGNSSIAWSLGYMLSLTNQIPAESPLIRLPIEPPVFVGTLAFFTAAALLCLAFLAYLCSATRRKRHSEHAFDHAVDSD
Summary of the method: (§1)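 Enzymes were transiently expressed in COS-7 cells. Crude protein extracts were made by sonication, 300g clearing at 4 °C and storage at −80 °C, with protein measured by Bradford. Extract was preincubated 3 min at 37 °C in Tris-Ringer buffer, pH 7.4. […] Activity of untransfected-cell extract was subtracted.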

NTPDase1 = target: T3, NTPDase1 (Homo sapiens, UniProt P49961); assay: NTPDase1 hydrolysis assay; type: in vitro ADME; conditions: 100 μM substrate; vs 100 μM ATP set at 100%
T3 sequence (P49961 1-510): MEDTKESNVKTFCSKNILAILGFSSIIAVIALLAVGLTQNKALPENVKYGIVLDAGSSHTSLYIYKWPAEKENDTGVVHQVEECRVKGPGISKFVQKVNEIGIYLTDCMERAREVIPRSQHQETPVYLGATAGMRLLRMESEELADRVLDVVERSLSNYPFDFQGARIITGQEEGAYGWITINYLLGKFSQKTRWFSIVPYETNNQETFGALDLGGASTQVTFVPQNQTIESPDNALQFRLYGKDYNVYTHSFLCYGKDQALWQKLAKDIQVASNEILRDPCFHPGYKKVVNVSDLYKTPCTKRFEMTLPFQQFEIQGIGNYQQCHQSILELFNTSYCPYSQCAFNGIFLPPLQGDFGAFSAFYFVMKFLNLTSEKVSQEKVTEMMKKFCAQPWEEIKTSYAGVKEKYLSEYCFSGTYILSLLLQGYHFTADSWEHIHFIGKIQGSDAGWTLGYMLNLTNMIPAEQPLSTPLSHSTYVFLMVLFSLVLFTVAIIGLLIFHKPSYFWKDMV

NTPDase2 = target: T4, NTPDase2 (Homo sapiens, UniProt Q9Y5L3); assay: NTPDase2 hydrolysis assay; type: in vitro ADME; conditions: 100 μM substrate; vs 100 μM ATP set at 100%
T4 sequence (Q9Y5L3 1-495): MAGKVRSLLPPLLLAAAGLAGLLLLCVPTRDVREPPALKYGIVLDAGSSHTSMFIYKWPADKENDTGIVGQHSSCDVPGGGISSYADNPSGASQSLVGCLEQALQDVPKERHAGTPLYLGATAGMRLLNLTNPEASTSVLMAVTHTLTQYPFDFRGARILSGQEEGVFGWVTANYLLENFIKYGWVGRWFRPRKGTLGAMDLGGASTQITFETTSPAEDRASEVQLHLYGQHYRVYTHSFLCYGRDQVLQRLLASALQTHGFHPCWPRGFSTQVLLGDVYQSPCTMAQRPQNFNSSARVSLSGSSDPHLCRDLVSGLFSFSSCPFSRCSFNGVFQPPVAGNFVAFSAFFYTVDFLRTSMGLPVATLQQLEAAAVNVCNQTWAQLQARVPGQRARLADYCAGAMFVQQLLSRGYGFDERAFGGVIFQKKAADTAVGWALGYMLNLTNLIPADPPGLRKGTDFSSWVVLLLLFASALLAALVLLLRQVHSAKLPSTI
Summary of the method: as §1

[9] = human blood serum/RPMI-1640, 37 °C

calf intestine alkaline phosphatase, sequence (P19111 20-533): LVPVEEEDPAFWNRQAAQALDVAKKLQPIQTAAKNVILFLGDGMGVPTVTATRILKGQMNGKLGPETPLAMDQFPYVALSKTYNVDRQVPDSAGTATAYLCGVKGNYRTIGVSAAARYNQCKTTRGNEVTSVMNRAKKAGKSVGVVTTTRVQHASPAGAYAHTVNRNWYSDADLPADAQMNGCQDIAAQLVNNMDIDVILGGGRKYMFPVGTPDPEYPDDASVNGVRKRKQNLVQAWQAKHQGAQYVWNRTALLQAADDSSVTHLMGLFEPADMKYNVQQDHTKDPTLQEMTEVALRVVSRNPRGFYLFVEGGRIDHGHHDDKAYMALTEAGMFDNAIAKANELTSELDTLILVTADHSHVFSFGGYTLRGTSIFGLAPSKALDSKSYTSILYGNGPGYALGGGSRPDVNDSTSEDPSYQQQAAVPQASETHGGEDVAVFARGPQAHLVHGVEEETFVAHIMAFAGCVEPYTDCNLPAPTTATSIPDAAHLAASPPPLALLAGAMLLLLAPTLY
turkey P2Y1 receptor, sequence (P49652 whole entry): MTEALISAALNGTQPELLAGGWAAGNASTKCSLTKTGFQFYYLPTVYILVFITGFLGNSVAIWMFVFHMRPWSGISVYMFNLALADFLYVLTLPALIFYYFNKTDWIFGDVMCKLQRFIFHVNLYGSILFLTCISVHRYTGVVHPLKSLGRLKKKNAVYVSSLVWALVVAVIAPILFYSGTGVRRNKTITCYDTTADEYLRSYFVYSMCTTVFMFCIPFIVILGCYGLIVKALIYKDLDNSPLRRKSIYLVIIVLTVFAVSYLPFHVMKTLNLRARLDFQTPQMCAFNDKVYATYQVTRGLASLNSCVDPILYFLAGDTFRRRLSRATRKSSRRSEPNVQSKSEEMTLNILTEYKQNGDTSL

Nc1ncnc2c1ncn2[C@@H]1O[C@H](COP(=O)(O)OP(=O)(O)OP(=O)(O)OP(=O)(O)OC[C@H]2O[C@@H](n3cnc4c(N)ncnc43)[C@H](O)[C@@H]2O)[C@@H](O)[C@H]1O [Ap4A, diadenosine tetraphosphate]
effect on IOP (increase or reduction) (rabbit IOP [1]): reduced

Nc1ncnc2c1ncn2[C@@H]1O[C@H](COP(=O)(O)OP(=O)(O)OP(=O)(O)OP(=O)(O)OP(=O)(O)OC[C@H]2O[C@@H](n3cnc4c(N)ncnc43)[C@H](O)[C@@H]2O)[C@@H](O)[C@H]1O [Ap5A, diadenosine pentaphosphate]
effect on IOP (increase or reduction) (rabbit IOP [1]): increase IOP

CC(C)OC(=O)CCC/C=C\C[C@@H]1[C@@H](CC[C@@H](O)CCc2ccccc2)[C@H](O)C[C@@H]1O [latanoprost]
duration of the reduction in IOP (mean-time effect) (rabbit IOP [2]; commercial drug, 0.005%, 40 μL): 5.5 h

CSc1nc(N)c2ncn([C@@H]3O[C@H](COP(=O)(O)OP(=O)(O)O)[C@@H](O)[C@H]3O)c2n1 [analogue 7, 2-MeS-ADP]
half-life at 0.248 mM ([3]; human, human blood serum diluted with RPMI-1640 medium): 23.5 h | degradation by alkaline phosphatase after 3 h [4]: 87%

CSc1nc(N)c2ncn([C@@H]3O[C@H](COP(=O)(O)OP(=O)(O)C(Cl)(Cl)P(=O)(O)O)[C@@H](O)[C@H]3O)c2n1 [analogue 9, β,γ-CCl2-2-MeS-ATP]
t1/2 of hydrolysis at pH 1.4 [5]: 65 h | degradation in human blood serum over 24 h [3, 9]: 15% | duration of the reduction in IOP (mean-time effect) (rabbit IOP [2]; 100 μM, 10 μL): 4.5 h

BP(=O)(OC[C@H]1O[C@@H](n2cnc3c(N)nc(SC)nc32)[C@H](O)[C@@H]1O)OP(=O)(O)C(F)(F)P(=O)(O)O (stereo partly drawn) [analogue 10B, 2-MeS-adenosine-5′-O-(α-boranotriphosphate)-β,γ-CF2]
t1/2 of hydrolysis at pH 1.4 [5]: ~8 h | fold reduction in P2Y1R activity vs analogue 8 (turkey P2Y1 receptor; replacement of nonbridging oxygen with BH3): 3 fold

BP(=O)(OCC1OC(n2cnc3c(N)nc(SC)nc32)C(O)C1O)OP(=O)(O)C(F)(F)P(=O)(O)O (stereo not drawn) [analogue 10, α-borano-β,γ-CF2-2-MeS-ATP]
resistance to hydrolysis by alkaline phosphatase [4]: completely resistant

Nc1ncnc2c1ncn2[C@@H]1O[C@H](COP(=O)(O)OP(=O)(O)O)[C@@H](O)[C@H]1O [ADP]
half-life in human blood serum [3, 9]: 1.4 h | degradation by alkaline phosphatase after 3 h [4]: completely degraded

2-MeS-α-borano-ATP (A-isomer) [analogue 4A]
EC50 (P2Y1R): 2.6 nM

BP(=O)(OCC1OC(n2cnc3c(N)nc(SC)nc32)C(O)C1O)OP(=O)(O)C(Cl)(Cl)P(=O)(O)O (stereo not drawn) [analogue 12, α-borano-β,γ-CCl2-2-MeS-ATP]
resistance to hydrolysis by alkaline phosphatase [4]: completely resistant

BP(=O)(OC[C@H]1O[C@@H](n2cnc3c(N)nc(SC)nc32)[C@H](O)[C@@H]1O)OP(=O)(O)CP(=O)(O)O (some centres unmarked) [analogue 3B]
EC50 (P2Y1R): 17200 nM

CSc1nc(N)c2ncn([C@@H]3O[C@H](COP(=O)(O)C(F)(F)P(=O)(O)O)[C@@H](O)[C@H]3O)c2n1 [analogue 13, 2-MeS-adenosine-5′-O-diphosphate-α,β-difluoromethylene]
starting material remaining at pH 1.4 ([5]; pH 1.4, after 30 days): 61%

Nc1ncnc2c1ncn2[C@@H]1O[C@H](COP(=O)(O)OP(=O)(O)OP(=O)(O)OC[C@@H]2O[C@H](n3cnc4c(N)ncnc43)[C@@H](O)[C@H]2O)[C@@H](O)[C@H]1O [Ap3A, diadenosine triphosphate]
effect on IOP (increase or reduction) (rabbit IOP [1]): increase IOP

BP(=O)(OC[C@H]1O[C@@H](n2cnc3c(N)nc(SC)nc32)[C@H](O)[C@@H]1O)OP(=O)(O)CP(=O)(O)O (stereo partly drawn) [analogue 3, 2-MeS-α-B,β,γ-CH2-ATP]
t1/2 of hydrolysis at pH 1.4 [6]: 14.5 h

CSc1nc(N)c2ncn([C@@H]3O[C@H](COP(=O)(O)C(Cl)(Cl)P(=O)(O)O)[C@@H](O)[C@H]3O)c2n1 [analogue 14, 2-MeS-Rα,β-dichloromethylene-ADP]
hydrolysis of the starting material at pH 1.4 ([5]; pH 1.4, after 6 days): 15% | degradation in human blood serum over 24 h [3, 9]: completely resistant

CSc1nc(N)c2ncn([C@@H]3O[C@H](COP(=O)(O)OP(=O)(O)CP(=O)(O)O)[C@@H](O)[C@H]3O)c2n1 [analogue 1, 2-MeS-β,γ-CH2-ATP]
fraction ionized at physiological pH [7]: 9% | t1/2 in human blood serum [8]: 12.1 h | EC50 (P2Y1R): 80 nM | duration of the reduction in IOP (mean-time effect) (rabbit IOP [2]; 100 μM, 10 μL): 3.5 h

BP(=O)(OC[C@H]1O[C@@H](n2cnc3c(N)nc(SC)nc32)[C@H](O)[C@@H]1O)OP(=O)(O)C(Cl)(Cl)P(=O)(O)O (stereo partly drawn) [analogue 12B, 2-MeS-adenosine-5′-O-(α-boranotriphosphate)-β,γ-CCl2]
relative hydrolysis by NPP3 (human NPP3): completely resistant | fold less potent at P2Y1R than the A isomer 12A (turkey P2Y1 receptor; B isomer vs A isomer): 2 fold | relative hydrolysis by NTPDase3 (NTPDase3): completely resistant | relative hydrolysis by NTPDase1 (NTPDase1): completely resistant | relative hydrolysis by NTPDase2 (NTPDase2): completely resistant

α-B,β,γ-CH2-ATP [analogue 2]
t1/2 of hydrolysis at pH 1.4 [6]: 19 h

Nc1ncnc2c1ncn2[C@@H]1O[C@H](COP(=O)(O)OP(=O)(O)OP(=O)(O)OP(=O)(O)O)[C@@H](O)[C@H]1O [Ap4, adenosine tetraphosphate]
effect on IOP (increase or reduction) (rabbit IOP [1]): reduced
